This is an account of results in ChEMBL document CHEMBL1157945, “Bioactive secolignans from Peperomia dindygulensis” (J Nat Prod, 2006).

The test system of one experiment is HepG2. Put plainly: Cytotoxicity against human HepG2 cells. The class given is functional, cell-based. An outline of the steps:
(§1)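 Growth inhibition in WI-38 fibroblasts (Eagle's MEM), VA-13 (RITC 80-7) and HepG2 (D-MEM) lines, each medium with 10% FBS and 80 µg/mL kanamycin.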

Experiment [1] is described as follows: Reversal of multidrug resistance in human AD10 cells assessed as increase in calcein accumulation at 0.25 ug/ml relative to control. The experiment is classed as functional. A digest of the protocol:
(§2)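 Multidrug-resistant ovarian A2780 subline AD10, kept in RPMI-1640 with 10% FBS and 80 µg/mL kanamycin. Intracellular accumulation of the fluorescent efflux probe calcein AM measured with test compounds at 0.25, 2.5 and 25 µg/mL; verapamil as reference. Values given relative to untreated control or to verapamil; means of triplicates.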

A short description of experiment [2]: Reversal of multidrug resistance in human AD10 cells assessed as increase in calcein accumulation at 2.5 ug/ml relative to control. The experiment is classed as functional. An outline of the steps: as §2
A short description of experiment [3]: Reversal of multidrug resistance in human AD10 cells assessed as increase in calcein accumulation at 25 ug/ml relative to control. The experiment is classed as functional. A digest of the protocol: as §2
The nature of experiment [4]: Reversal of multidrug resistance in human AD10 cells assessed as increase in calcein accumulation at 0.25 ug/ml relative to verapamil. The class given is functional. An outline of the steps:
as §2

Experiment [5] in a line: Reversal of multidrug resistance in human AD10 cells assessed as increase in calcein accumulation at 2.5 ug/ml relative to verapamil. The class given is functional. An outline of the steps:
as §2

The nature of experiment [6]: Reversal of multidrug resistance in human AD10 cells assessed as increase in calcein accumulation at 25 ug/ml relative to verapamil. The experiment is classed as functional. An outline of the steps:
as §2

The test system of experiment [7] is A549. As to the kind of experiment: Antiinflammatory activity in human A549 cells assessed as inhibition of TNF-alpha-induced ICAM1 induction incubated for 1 hr prior to TNFalpha challenge measured after 6 hrs. The class given is functional, cell-based. A digest of the protocol: (§3)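 A549 cells grown in RPMI 1640 with 10% FBS and penicillin-streptomycin. Pretreated with serially varied compound concentrations for 1 h, then stimulated with IL-1α or TNF-α for 6 h. Cell-surface ICAM-1 detected with mouse anti-human ICAM-1 antibody plus peroxidase-conjugated goat anti-mouse IgG, read as absorbance. Expression as % of control = (sample+cytokine − no cytokine)/(cytokine − no cytokine) ×100; IC50 derived from this.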

Experiment [8] concerns A549. As to the kind of experiment: Antiinflammatory activity in human A549 cells assessed as inhibition of IL1alpha -induced ICAM1 induction incubated for 1 hr prior to IL1alpha challenge measured after 6 hrs. The experiment is classed as functional, cell-based. A digest of the protocol: as §3
Experiment [9] deals with A549. As to the kind of experiment: Cytotoxicity against human A549 cells after 24 hrs by MTT assay. The experiment is classed as functional, cell-based. The note with it: A549, 24 h. An outline of the steps:
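A549 cells in RPMI 1640 with 10% FBS were exposed to serial dilutions of compound for 24 h. Viability read by MTT absorbance: % = (experimental − background)/(control − background) ×100. IC50 taken from viability data.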
For orientation: Tetrazolium assays rely on reduction of a dye to a coloured formazan, in cell work by metabolically active cells.

Experiment [10] in a line: Cytotoxicity against human WI38 cells. The experiment is classed as cell-based. Conditions: WI-38. A digest of the protocol:
as §1

For another experiment, the system named is WI-38 VA13. Put plainly: Cytotoxicity against human VA13 cells. The class given is functional, cell-based. A digest of the protocol:
as §1

Where only a bound is given, the exact number is not on record here.

In the case of `C=C1C(=O)OC[C@H]1C(c1cc(OC)c(O)c(OC)c1)c1cc(OC)c2c(c1)OCO2` (some centres not stated), the concentration for half-maximal inhibition (IC50) (in general, the point on the concentration scale where inhibition reaches its midpoint) stood at 22.3 µM with HepG2; 3.16 µM in the experiment on A549 [7]; 4.23 µM with A549 [8]; 84.7 µM in the experiment with A549 [9]; 20.9 µM in [10]; 13.5 µM in the experiment on WI-38 VA13. Also, the Activity in experiment [1] is on record as 104%; in [2] it was 98%; in experiment [3], 125%; in experiment [4] it was 98%; in [5] it was 85%; in experiment [6], 83%.
Turning to `COc1cc(C(c2cc(OC)c3c(c2)OCO3)[C@@H]2CO[C@@H](O)[C@@H]2C)cc2c1OCO2`, the IC50 with HepG2 was found to be 140 µM; in experiment [10], 142 µM; in the experiment on WI-38 VA13 it was 138 µM. Further, the Activity in experiment [1] is on record as 99%; in experiment [2], 104%; in [3] it was 107%; in experiment [4], 93%; in experiment [5], 90%; in experiment [6], 71%.
With `COc1cc(C(c2cc(OC)c3c(c2)OCO3)[C@@H]2COC(=O)[C@H]2C)cc(OC)c1O` (some centres not stated), the IC50 in the experiment with HepG2 amounted to 159 µM; in [10], 174 µM; in the experiment with WI-38 VA13, 112 µM. The Activity in experiment [1] is 99%; in experiment [2], 104%; in [3], 107%; in experiment [4], 93%; in experiment [5], 90%; in experiment [6], 71%.
Take `COc1cc(C(c2cc(OC)c3c(c2)OCO3)[C@@H]2COC(=O)[C@@H]2CO)cc(OC)c1OC` (some centres not stated): the IC50 (in the experiment on HepG2; in experiment [10]; with WI-38 VA13) was greater than 224 µM each time. In addition, the Activity is 105% in experiment [1]; 109% in [2]; 125% in experiment [3]; 98% in [4]; 94% in [5]; 83% in experiment [6].
Regarding `COc1cc(C(c2cc(OC)c(OC)c(OC)c2)[C@@H]2COC(=O)[C@H]2C)cc(O)c1OC` (some centres not stated), the IC50 is greater than 231 µM with HepG2; 59.9 µM with A549 [7]; 119 µM in the experiment with A549 [8]; greater than 316 µM in the experiment on A549 [9]; greater than 231 µM in [10]; greater than 231 µM in the experiment on WI-38 VA13. The Activity is 101% in experiment [1]; 104% in [2]; 105% in experiment [3]; 95% in experiment [4]; 90% in experiment [5]; 70% in experiment [6].
Take `COc1cc(C(c2cc(OC)c(OC)c(OC)c2)[C@@H]2COC(=O)[C@H]2C)cc(OC)c1O` (some centres not stated): the 50% inhibitory concentration (IC50) in the experiment with HepG2 is 163 µM; in the experiment with A549 [7] it was 29 µM; with A549 [8], 44.3 µM; with A549 [9], greater than 316 µM; in experiment [10] it was 184 µM; in the experiment on WI-38 VA13 it was 151 µM. Further, the Activity is given as 96% in [1]; 95% in experiment [2]; 103% in [3]; 90% in experiment [4]; 82% in experiment [5]; 68% in [6].
As for `COc1cc(C(c2cc(OC)c3c(c2)OCO3)[C@@H]2COC(=O)[C@@H]2CO)cc2c1OCO2`, the IC50 is 97.8 µM with HepG2, greater than 316 µM with A549 [9], 12.8 µM in [10] and 113 µM in the experiment on WI-38 VA13. The Activity in experiment [1] is listed as 98%; in [2], 95%; in [3], 105%; in [4], 92%; in [5], 82%; in [6], 70%.
With `COc1ccc(CCN(C)CCCC(C#N)(c2ccc(OC)c(OC)c2)C(C)C)cc1OC` (configuration not stated), the Activity in [1] is given as 106%; in experiment [2] it was 116%; in experiment [3], 150%.
Take `COc1cc(C(c2cc(OC)c3c(c2)OCO3)[C@@H]2COC(=O)[C@@H]2COC(C)=O)cc(OC)c1O` (single isomer, unassigned; (-)): the 50% inhibitory concentration (IC50) turned out to be 75.9 µM with HepG2, 14.8 µM in experiment [10] and 15.2 µM with WI-38 VA13. In addition, the Activity in [1] is 108%; in experiment [2], 104%; in [3], 104%; in experiment [4] it was 101%; in [5], 89%; in experiment [6], 69%.
Consider `COc1cccc2c1C(=O)c1c(O)c3c(c(O)c1C2=O)C[C@@](O)(C(=O)CO)C[C@@H]3O[C@H]1C[C@H](N)[C@H](O)[C@H](C)O1` (stereo in doubt) [DOXORUBICIN], for which the IC50 in the experiment on HepG2 worked out at 2.21 µM; in [10], 1.21 µM; in the experiment on WI-38 VA13 it was 0.699 µM.
Take `CC(=O)O[C@H]1C(=O)[C@@]2(C)[C@H]([C@H](OC(=O)c3ccccc3)[C@]3(O)C[C@H](OC(=O)[C@H](O)[C@@H](NC(=O)c4ccccc4)c4ccccc4)C(C)=C1C3(C)C)[C@]1(OC(C)=O)CO[C@@H]1C[C@@H]2O` [PACLITAXEL]: the IC50 in experiment [10] is 0.0468 µM; in the experiment on WI-38 VA13, 0.0059 µM.
In the case of `COc1cc(C(c2cc(OC)c3c(c2)OCO3)[C@@H]2COC(=O)[C@H]2C)cc2c1OCO2` [PEPEROMIN A], the IC50 was greater than 239 µM in the experiment on HepG2, greater than 316 µM in the experiment with A549 [9], greater than 239 µM in [10] and greater than 239 µM in the experiment on WI-38 VA13. The Activity in [1] is on record as 85%; in experiment [2], 91%; in experiment [3], 120%; in [4] it was 90%; in experiment [5] it was 82%; in experiment [6] it was 83%.
Take `COc1cc([C@@H](c2cc(OC)c3c(c2)OCO3)[C@@H]2COC(=O)[C@H]2C)cc(OC)c1OC` [PEPEROMIN B]: the concentration for half-maximal inhibition (IC50) was 119 µM in the experiment on HepG2, greater than 316 µM in the experiment on A549 [9], 9.06 µM in experiment [10] and 13.9 µM in the experiment with WI-38 VA13. Further, the Activity in [1] was 111%; in [2] it was 104%; in experiment [3], 121%; in experiment [4], 132%; in experiment [5], 107%; in experiment [6], 81%.
For the compound `COc1cc(C(c2cc(OC)c(OC)c(OC)c2)[C@@H]2COC(=O)[C@H]2C)cc(OC)c1OC` [PEPEROMIN C], the IC50 in the experiment on HepG2 was 189 µM; in the experiment with A549 [7], 125 µM; in the experiment on A549 [8], 246 µM; in the experiment on A549 [9], greater than 316 µM; in [10], 175 µM; in the experiment on WI-38 VA13 it was 120 µM. The Activity was 109% in [1]; 115% in experiment [2]; 138% in experiment [3]; 130% in experiment [4]; 118% in [5]; 92% in experiment [6].
On to `C=C1C(=O)OC[C@H]1C(c1cc(OC)c2c(c1)OCO2)c1cc(OC)c2c(c1)OCO2` [PEPEROMIN E], for which the IC50 in the experiment with HepG2 is 12.1 µM; in the experiment on A549 [9] it was 78.9 µM; in [10] it was 1.21 µM; with WI-38 VA13, 1.93 µM. Further, the Activity in [1] is 102%; in experiment [2], 102%; in experiment [3], 132%; in experiment [4] it was 96%; in experiment [5] it was 88%; in experiment [6] it was 88%.
